Among the data in ChEMBL document CHEMBL1165965, “Synthesis and structure-activity relationships of 1,2,3,4-tetrahydropyrido[2,3-b]pyrazines as potent and selective inhibitors of the anaplastic lymphoma kinase” (Bioorg Med Chem, 2010) are inhibition values, retold here.

In test [1] the target is SRSF protein kinase 2 (Homo sapiens) (UniProt P78362). Kind of test: Inhibition of SRPK2 at 1 uM.
The target in test [2] is T1, Uncharacterized serine/threonine-protein kinase SBK3 (Homo sapiens) (UniProt P0C264).
T1 sequence (whole entry): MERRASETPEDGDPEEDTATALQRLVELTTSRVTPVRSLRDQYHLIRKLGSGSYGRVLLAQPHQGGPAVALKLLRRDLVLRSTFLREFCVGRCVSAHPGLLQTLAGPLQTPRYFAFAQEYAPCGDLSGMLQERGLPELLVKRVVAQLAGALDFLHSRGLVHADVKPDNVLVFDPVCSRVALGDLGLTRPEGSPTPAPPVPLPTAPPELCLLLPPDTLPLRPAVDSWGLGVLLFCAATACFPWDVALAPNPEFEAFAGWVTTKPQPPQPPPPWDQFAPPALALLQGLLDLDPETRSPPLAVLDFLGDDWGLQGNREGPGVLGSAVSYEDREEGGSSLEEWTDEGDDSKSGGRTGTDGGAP
Kind of test: Inhibition of SgK110 at 1 uM.

Test [3] deals with Myosin light chain kinase, smooth muscle (Homo sapiens) (UniProt Q15746). Kind of test: Inhibition of MYLK at 1 uM.
Chain of Myosin light chain kinase, smooth muscle (Homo sapiens) (Q15746 whole entry): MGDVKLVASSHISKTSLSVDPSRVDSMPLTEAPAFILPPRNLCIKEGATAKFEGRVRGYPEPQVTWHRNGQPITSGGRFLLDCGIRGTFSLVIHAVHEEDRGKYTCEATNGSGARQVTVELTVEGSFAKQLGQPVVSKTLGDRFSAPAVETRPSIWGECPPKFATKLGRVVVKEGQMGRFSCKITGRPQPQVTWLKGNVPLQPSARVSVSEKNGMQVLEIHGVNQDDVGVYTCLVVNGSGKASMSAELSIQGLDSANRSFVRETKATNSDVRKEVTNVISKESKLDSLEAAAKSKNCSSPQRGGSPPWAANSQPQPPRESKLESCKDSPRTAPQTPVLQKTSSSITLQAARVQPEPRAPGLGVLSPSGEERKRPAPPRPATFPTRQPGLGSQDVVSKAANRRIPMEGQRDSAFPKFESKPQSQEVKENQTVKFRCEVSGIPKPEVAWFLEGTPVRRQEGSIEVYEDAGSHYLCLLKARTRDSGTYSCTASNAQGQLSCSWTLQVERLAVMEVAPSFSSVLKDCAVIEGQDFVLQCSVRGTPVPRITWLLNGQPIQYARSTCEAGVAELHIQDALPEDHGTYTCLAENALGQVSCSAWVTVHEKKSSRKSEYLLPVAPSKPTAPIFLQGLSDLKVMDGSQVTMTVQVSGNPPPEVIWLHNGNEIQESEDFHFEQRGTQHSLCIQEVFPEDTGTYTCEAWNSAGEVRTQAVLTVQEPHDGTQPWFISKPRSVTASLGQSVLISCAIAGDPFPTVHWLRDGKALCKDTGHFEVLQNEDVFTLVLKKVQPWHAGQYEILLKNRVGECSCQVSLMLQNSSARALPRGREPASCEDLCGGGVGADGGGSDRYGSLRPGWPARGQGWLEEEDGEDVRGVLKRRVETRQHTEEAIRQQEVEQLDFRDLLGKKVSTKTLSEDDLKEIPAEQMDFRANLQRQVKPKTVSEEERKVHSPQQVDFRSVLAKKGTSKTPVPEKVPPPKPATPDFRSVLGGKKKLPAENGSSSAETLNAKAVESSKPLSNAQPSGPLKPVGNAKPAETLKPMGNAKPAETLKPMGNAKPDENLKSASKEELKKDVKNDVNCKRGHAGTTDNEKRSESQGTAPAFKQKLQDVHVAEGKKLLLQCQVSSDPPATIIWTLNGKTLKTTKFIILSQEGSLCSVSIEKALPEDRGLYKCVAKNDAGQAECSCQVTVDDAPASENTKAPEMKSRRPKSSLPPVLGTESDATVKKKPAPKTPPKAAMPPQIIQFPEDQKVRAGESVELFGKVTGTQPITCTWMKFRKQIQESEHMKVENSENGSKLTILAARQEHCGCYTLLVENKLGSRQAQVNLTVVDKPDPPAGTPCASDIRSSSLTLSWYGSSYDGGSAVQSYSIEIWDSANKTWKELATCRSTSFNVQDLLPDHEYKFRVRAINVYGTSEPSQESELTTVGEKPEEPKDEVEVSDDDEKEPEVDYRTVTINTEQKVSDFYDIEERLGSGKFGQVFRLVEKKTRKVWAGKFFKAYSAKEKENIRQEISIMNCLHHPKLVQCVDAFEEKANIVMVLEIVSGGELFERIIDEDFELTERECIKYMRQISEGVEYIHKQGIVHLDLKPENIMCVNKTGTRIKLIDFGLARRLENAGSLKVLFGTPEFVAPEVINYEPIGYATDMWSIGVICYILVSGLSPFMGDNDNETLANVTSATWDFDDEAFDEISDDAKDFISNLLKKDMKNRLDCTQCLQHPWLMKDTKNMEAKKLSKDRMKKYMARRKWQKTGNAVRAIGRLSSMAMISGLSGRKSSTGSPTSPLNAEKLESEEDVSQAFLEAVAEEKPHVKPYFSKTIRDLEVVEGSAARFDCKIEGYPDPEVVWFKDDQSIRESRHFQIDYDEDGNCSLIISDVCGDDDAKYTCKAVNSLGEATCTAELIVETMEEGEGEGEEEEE
The target of test [4] is T2, TGF-beta receptor type-1 (Homo sapiens) (UniProt P36897).
T2 sequence (whole entry): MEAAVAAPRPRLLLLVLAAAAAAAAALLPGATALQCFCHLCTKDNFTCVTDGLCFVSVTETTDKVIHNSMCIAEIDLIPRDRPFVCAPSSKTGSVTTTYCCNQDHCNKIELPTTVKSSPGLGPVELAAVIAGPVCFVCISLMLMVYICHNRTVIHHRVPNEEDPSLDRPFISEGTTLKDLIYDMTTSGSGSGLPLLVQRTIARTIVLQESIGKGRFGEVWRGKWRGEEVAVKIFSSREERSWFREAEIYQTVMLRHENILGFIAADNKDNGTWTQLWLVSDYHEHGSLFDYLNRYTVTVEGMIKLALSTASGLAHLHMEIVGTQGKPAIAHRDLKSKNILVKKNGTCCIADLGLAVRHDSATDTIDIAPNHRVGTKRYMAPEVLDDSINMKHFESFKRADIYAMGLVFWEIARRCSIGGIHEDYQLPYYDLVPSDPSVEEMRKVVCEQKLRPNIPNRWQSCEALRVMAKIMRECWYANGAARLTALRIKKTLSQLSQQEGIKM
Kind of test: Inhibition of TGFBR1 at 1 uM.

For test [5], the target named is Serine/threonine-protein kinase SIK1 (Homo sapiens) (UniProt P57059). Kind of test: Inhibition of SIK at 1 uM.
Chain of Serine/threonine-protein kinase SIK1 (Homo sapiens) (P57059 whole entry): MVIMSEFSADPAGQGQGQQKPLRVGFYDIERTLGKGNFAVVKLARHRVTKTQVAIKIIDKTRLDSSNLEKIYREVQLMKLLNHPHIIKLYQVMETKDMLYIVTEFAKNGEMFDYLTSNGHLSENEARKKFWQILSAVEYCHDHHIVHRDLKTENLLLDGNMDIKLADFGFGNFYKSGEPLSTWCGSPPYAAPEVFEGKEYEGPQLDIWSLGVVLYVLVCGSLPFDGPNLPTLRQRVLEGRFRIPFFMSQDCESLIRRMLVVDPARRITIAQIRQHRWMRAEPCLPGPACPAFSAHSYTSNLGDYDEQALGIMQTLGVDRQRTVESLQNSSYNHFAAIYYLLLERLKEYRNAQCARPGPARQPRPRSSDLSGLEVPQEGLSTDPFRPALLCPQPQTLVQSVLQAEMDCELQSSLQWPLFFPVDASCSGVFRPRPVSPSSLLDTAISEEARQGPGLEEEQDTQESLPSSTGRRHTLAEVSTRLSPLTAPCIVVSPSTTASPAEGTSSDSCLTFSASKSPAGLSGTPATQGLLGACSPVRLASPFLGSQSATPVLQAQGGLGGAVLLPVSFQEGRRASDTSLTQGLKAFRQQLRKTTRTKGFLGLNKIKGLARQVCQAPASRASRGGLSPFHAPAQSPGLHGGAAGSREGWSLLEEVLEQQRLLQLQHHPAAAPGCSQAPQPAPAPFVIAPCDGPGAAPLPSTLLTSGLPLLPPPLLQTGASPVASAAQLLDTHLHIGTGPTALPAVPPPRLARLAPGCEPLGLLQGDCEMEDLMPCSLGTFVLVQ
Test [6] deals with T3, Ephrin type-A receptor 6 (Homo sapiens) (UniProt Q9UF33).
T3 sequence (whole entry): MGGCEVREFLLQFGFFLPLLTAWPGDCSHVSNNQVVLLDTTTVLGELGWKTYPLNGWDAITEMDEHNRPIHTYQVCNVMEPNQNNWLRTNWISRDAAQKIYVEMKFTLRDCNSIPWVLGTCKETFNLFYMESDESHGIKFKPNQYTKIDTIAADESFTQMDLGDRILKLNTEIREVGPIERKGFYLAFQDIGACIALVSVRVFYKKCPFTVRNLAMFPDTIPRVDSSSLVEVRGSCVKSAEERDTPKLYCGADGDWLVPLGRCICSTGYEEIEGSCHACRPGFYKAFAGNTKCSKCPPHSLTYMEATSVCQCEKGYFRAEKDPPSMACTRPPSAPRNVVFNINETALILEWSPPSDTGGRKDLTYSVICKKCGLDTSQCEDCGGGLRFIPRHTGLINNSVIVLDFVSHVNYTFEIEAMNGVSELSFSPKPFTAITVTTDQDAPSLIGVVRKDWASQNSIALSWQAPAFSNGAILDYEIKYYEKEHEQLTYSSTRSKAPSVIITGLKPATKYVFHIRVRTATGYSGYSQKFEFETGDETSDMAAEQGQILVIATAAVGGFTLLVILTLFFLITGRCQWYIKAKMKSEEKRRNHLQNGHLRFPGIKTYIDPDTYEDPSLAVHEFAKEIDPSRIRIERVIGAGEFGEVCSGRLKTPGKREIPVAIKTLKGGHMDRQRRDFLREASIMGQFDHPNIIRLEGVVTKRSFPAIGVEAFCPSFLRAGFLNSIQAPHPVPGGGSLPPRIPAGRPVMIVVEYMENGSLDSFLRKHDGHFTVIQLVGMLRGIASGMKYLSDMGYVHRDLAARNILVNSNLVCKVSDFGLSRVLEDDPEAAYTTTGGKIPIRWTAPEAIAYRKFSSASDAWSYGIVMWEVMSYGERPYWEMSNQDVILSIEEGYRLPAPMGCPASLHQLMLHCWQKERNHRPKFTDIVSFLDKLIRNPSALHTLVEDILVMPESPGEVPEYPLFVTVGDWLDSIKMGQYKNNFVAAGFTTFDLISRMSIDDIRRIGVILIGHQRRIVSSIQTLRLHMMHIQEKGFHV
Kind of test: Inhibition of EPHA6 at 1 uM. Summed up: (§1)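 Single-concentration screen using Ambit Bioscience KINOMEscan technology across a panel of 250–400 kinases. Per-kinase inhibition from this screen was summarized as S(90), the fraction of kinases inhibited by more than 90%.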

Test [7] deals with Epithelial discoidin domain-containing receptor 1 (Homo sapiens) (UniProt Q08345). The experiment in a line: Inhibition of DDR1 at 1 uM. The essentials:
as §1

Chain of Epithelial discoidin domain-containing receptor 1 (Homo sapiens) (Q08345 whole entry, the tested form may be a part): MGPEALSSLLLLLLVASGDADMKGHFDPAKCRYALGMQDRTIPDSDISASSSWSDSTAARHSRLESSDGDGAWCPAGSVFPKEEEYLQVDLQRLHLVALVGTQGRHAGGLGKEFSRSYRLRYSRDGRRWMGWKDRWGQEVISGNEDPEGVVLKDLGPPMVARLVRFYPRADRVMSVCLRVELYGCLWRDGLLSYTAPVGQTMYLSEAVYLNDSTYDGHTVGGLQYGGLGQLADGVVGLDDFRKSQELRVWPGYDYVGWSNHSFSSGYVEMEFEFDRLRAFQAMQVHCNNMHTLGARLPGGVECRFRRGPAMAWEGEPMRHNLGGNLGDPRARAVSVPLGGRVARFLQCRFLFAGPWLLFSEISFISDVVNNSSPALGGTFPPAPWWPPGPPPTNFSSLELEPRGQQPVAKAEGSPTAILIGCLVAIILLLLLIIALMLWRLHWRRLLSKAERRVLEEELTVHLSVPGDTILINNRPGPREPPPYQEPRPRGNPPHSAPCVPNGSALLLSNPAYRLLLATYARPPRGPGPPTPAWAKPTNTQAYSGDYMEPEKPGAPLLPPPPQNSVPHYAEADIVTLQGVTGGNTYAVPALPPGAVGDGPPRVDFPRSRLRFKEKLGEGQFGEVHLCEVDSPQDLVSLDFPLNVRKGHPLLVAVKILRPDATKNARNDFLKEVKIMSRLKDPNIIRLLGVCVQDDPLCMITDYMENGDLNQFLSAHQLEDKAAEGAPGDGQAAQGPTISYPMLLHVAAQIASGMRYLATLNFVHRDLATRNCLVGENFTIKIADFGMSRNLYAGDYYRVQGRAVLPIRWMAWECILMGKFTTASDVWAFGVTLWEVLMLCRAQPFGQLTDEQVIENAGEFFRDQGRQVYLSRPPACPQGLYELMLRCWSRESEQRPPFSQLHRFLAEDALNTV
Chain of SRSF protein kinase 2 (Homo sapiens) (P78362 whole entry, looked up): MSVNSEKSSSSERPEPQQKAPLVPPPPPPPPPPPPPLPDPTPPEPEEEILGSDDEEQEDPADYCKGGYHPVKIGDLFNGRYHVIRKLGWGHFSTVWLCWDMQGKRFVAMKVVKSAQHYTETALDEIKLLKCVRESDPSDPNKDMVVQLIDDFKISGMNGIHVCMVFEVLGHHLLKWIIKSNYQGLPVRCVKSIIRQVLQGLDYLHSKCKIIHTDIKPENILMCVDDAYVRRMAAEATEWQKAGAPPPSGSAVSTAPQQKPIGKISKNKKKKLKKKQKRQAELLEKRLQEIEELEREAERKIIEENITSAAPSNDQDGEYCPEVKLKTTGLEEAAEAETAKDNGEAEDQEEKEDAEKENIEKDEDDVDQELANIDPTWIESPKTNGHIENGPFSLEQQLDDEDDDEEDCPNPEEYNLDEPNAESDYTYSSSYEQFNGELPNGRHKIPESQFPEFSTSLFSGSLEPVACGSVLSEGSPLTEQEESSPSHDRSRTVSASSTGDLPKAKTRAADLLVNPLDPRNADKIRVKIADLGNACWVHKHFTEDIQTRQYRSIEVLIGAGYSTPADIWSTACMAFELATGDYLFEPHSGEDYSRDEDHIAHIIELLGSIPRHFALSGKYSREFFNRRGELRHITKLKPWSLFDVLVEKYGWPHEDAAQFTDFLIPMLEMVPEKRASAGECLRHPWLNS

Take `FC(F)(F)c1ccc(Cl)cc1CN1CCNc2ncc(-c3ccnc(N4CCNCC4)c3)cc21`: the inhibition (as a rule, the change of the read-out against control, counted positive when it falls) in test [1] is below 50%; in test [2], 96%; in test [3] it was below 50%; in test [4] it was below 50%; in test [5], below 50%; in test [6], below 50%. Also, the inhibition in test [7] was 96%.

On to `CN1CCN(c2ccc(-c3cnc4c(c3)N(Cc3cc(Cl)ccc3Cl)CCN4)cn2)CC1`, for which the inhibition in test [1], in test [2], in test [3], in test [4], in test [5] and in test [6] was below 50% in each case. In addition, in test [7], the inhibition is below 50%.

As for `COC1CCN(C(=O)c2ccc(-c3cnc4c(c3)N(Cc3cc(Cl)ccc3C(F)(F)F)CCN4)cc2)CC1`, the inhibition in test [4], in test [5], in test [6] and in test [7] was below 50% each time.

For `O=C(c1ccc(-c2cnc3c(c2)N(Cc2cc(Cl)ccc2C(F)(F)F)CCN3)cc1)N1CCCCC1`, the inhibition in test [4], in test [5], in test [6] and in test [7] was below 50% throughout.

In the case of `O=C(O)c1ccc(-c2cnc3c(c2)N(Cc2cc(Cl)ccc2C(F)(F)F)CCN3)cc1`, the inhibition in test [4], in test [5], in test [6] and in test [7] was below 50% each time.

With `CN1CCN(c2ccc(-c3cnc4c(c3)N(Cc3cc(F)ccc3F)CCN4)cn2)CC1`, the inhibition in test [1], in test [2], in test [3], in test [4], in test [5] and in test [6] was below 50% throughout. In test [7], the inhibition is below 50%.

Take `O=C(c1ccc(-c2cnc3c(c2)N(Cc2cc(Cl)ccc2C(F)(F)F)CCN3)cc1)N1CCC(N2CCCC2)CC1`: the inhibition is below 50% in test [4], 81.6% in test [5], below 50% in test [6] and 84% in test [7].

In the case of `CN1CCN(c2ccc(-c3cnc4c(c3)N(Cc3c(F)ccc(F)c3Cl)CCN4)cn2)CC1`, the inhibition in test [1], in test [2], in test [3], in test [4], in test [5] and in test [6] was below 50% in each case. For the same molecule, in test [7], the inhibition was below 50%.

For the molecule `CC(=O)N1CCN(c2cc(-c3cnc4c(c3)N(Cc3cc(Cl)ccc3C(F)(F)F)CCN4)ccn2)CC1`, the inhibition was below 50% in test [1]; 71% in test [2]; below 50% in test [3]; below 50% in test [4]; below 50% in test [5]; below 50% in test [6]. The molecule also gave an inhibition in test [7] below 50%.

Turning to `CN1CCN(c2ccc(-c3cnc4c(c3)N(Cc3cc(Cl)ccc3C(F)(F)F)CCN4)cn2)CC1`, the inhibition in test [1], in test [2], in test [3], in test [4], in test [5] and in test [6] was below 50% each time. In test [7], the inhibition is below 50%.
